# Laboratory results as given in PubChem BioAssay AID588365 (Broad Institute, 2011).
# The source made the active and inactive calls.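 How the source made its calls: active means compounds lowering cell ATP signal whose fitted half-maximal concentration is at most ten times the top tested dose; inconclusive means flat curve losing 30 to 70 percent, or poor fit; inactive means the rest.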
# Tested on: not listed separately
# Experiment: viability loss of HeLa cells by ATP content – CellTiter-Glo, 24 h, dry powder, cytotoxicity control, dose response (AID 588365)
# Conditions: HeLa viability, CellTiter-Glo ATP luminescence, 24 h; at 35 µM (top of the series)
# Summary of the method: (§1)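 material = human HeLa cell line, viability by cellular ATP | medium = phenol-red-free DMEM, 10% FBS | dosing = compound dose series | control set = DMSO neutral, mitoxantrone positive | signal = luminescence of cellular ATP with CellTiter-Glo reagent | incubation = 24 h compound exposure, 37 °C, then 10 min reagent, RT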
row,Structure (SMILES),"activity change, negative = cytotoxicity"
1,CN(C)S(=O)(=O)c1cc(C(=O)NC2CCSc3ccccc32)ccc1Cl (stereo unspecified),-9.03% (inactive)
2,CCC(=O)Oc1ccc2c(c1)O/C(=C\c1ccco1)C2=O,-1.46% (inactive)
3,O=C(O)CC(C(=O)O)N1C(=O)/C(=C/C=C/c2ccco2)SC1=S (stereo unspecified),4.8% (inactive)
4,O=C1/C(=C/c2ccco2)Oc2c1ccc(O)c2CN1CCCCC1,4.06% (inactive)
5,CC1=NN(c2cccc(C(=O)O)c2)C(=O)/C1=C\C=C\c1ccco1,-14.3% (inactive)
6,CSc1ccc(/C=N/Nc2cccc(C(=O)O)c2)cc1,-3.96% (inactive)
7,O=C(O)C1Nc2c(O)cc(Cl)c([N+](=O)[O-])c2C2C=CCC12 (stereo unspecified),-4.48% (inactive)
8,Nc1c(C(=O)Nc2ccccc2F)sc2nc(Cc3ccccc3)cc(C(F)(F)F)c12,0.381% (inactive)
9,COC(=O)c1ccccc1NC(=O)CCS(=O)(=O)c1ccc(Br)cc1,-2.03% (inactive)
10,Nc1c(/C=C2\C=CC(=O)C(O)=C2)c(=O)nc2sc(CC(=O)N3CCCCC3)nn12,-8.24% (inactive)
11,CC1(C)[C@@H](O[C@H]2O[C@H](C(=O)O)[C@@H](O)[C@H](O)[C@H]2O[C@@H]2O[C@H](C(=O)O)[C@@H](O)[C@H](O)[C@H]2O)CC[C@]2(C)[C@H]3C(=O)C=C4[C@@H]5C[C@@](C)(C(=O)O)CC[C@]5(C)CC[C@@]4(C)[C@]3(C)CC[C@@H]12,-1.78% (inactive)
12,O=C1CCCC(O)=C1N=Nc1ccc(C(=O)O)cc1,-7.5% (inactive)
13,Clc1ccc(-c2nnc3sc(-c4ccc(Br)o4)nn23)cc1,-0.723% (inactive)
14,O=C(O)CCCCCn1c(SCC(=O)c2ccc(O)c(O)c2)nc2ccsc2c1=O,-3.5% (inactive)

# Tested on: HeLa viability, CellTiter-Glo ATP luminescence, 24 h
# Experiment: as above
# Conditions: not given
# Summary of the method: as §1
row,Structure (SMILES),AC50
1,O=C(O)CCNc1ccc(NCCC(=O)O)c2c1C(=O)c1ccccc1C2=O,36.1 µM
2,O=c1c(O)cccc2cc(O)c(O)c(O)c12,16.1 µM
